Values belong to the molecule of their own block, whether it stands above or below them. Calls of active or inactive are those of the source. The rule behind the calls is not given here.
Key:
Pyruvate kinase PKM [1] = target: T1, Pyruvate kinase PKM (Homo sapiens, UniProt P14618); test: Activation of human recombinant His-tagged PKM2 expressed in Escherichia coli using PEP as substrate measured at 30 sec between 3 and 6 mins in presence of […] by fluorescent pyruvate kinase-lactate dehydrogenase coupled assay
Summary of the method: (§1)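 Pyruvate kinase activity read by fluorescent pyruvate kinase–lactate dehydrogenase coupled assay; AC50 and maximal activation are means of at least two determinations.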
Target sequence in this assay (P14618 whole entry): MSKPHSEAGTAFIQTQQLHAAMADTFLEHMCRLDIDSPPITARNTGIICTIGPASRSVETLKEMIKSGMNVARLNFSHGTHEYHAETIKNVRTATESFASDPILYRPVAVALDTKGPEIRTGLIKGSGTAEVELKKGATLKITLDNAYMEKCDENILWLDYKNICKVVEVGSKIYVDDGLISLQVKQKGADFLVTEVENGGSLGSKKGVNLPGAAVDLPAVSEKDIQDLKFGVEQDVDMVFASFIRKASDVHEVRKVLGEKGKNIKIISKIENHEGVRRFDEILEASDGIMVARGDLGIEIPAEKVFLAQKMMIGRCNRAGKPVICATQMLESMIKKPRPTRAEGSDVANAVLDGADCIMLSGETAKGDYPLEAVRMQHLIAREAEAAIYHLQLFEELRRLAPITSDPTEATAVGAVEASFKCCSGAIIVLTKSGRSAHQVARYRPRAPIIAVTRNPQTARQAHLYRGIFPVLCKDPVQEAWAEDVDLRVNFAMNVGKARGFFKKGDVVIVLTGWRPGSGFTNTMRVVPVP

Pyruvate kinase PKM [2] = target: T1, Pyruvate kinase PKM; test: Activation of human recombinant His-tagged PKM2 expressed in Escherichia coli assessed as maximal activity using PEP as substrate measured at 30 sec between 3 and 6 mins in presence of […] by fluorescent pyruvate kinase-lactate dehydrogenase coupled assay relative to control; summary of the method: as §1
Target sequence in this assay (P14618 2-531 limits assumed): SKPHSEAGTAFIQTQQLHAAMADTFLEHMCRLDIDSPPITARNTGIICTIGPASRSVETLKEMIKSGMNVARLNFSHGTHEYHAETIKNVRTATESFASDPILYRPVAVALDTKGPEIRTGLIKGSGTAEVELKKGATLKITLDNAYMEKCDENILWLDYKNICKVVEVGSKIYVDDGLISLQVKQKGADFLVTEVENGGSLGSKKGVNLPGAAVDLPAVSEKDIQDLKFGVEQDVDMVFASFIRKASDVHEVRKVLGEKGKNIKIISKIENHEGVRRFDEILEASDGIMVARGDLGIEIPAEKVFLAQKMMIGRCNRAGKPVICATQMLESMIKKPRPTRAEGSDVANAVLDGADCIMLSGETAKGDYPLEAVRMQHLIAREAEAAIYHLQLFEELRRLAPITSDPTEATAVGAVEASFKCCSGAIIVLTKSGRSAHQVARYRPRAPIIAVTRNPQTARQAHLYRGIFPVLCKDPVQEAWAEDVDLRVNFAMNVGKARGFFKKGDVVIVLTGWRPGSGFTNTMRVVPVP

HCT-116 = test: Antiproliferative activity against human HCT116 cells assessed as reduction in cell growth incubated for 72 hrs by CellTiter-Glo assay; format: functional, cell-based; conditions: HCT-116, 72 h
Summary of the method: (§2)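 Cells (H1299 in RPMI 1640; HCT116 and A375 in DMEM; 10% FBS, 37 °C, 5% CO2) plated at 2000 per well, left 24 h, then exposed to ten concentrations or DMSO for 72 h. CellTiter-Glo added, 30 min at room temperature in dark, luminescence read. IC50 fitted from triplicate experiments.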

NCI-H1299 = test: Antiproliferative activity against human H1299 cells assessed as reduction in cell growth incubated for 72 hrs by CellTiter-Glo assay; format: functional, cell-based; conditions: NCI-H1299, 72 h; summary of the method: as §2
A-375 [3] = test: Antiproliferative activity against human A375 cells assessed as reduction in cell growth incubated for 72 hrs by CellTiter-Glo assay; format: functional, cell-based; conditions: A-375, 72 h; summary of the method: as §2
A-375 [4] = test: Induction of apoptosis in human A375 cells assessed as viable cells level at 4 uM incubated for 24 hrs by AnnexinV-FITC/propidium iodide staining-based flow cytometric analysis (reference value: 89.51%); format: functional
Summary of the method: (§3)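 A375 cells seeded at 6×10^5 per well, grown 24 h, then given fresh medium with compound for 24 h. Harvested by trypsinization, washed twice in ice-cold PBS, stained with Annexin V-FITC/PI and analysed by flow cytometry. Annexin V+/PI− scored early, Annexin V+/PI+ late apoptotic, double-negative live.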

Homo sapiens = species: Homo sapiens; test: Inhibition of nuclear translocation of PKM2 in human A375 cells assessed as retardation of in nuclear accumulation of PKM2 at 1 to 4 uM incubated for 24 hrs by Hoechst staining-based immunofluorescent microscopic analysis; format: cell-based
Summary of the method: (§4)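 A375 cells seeded at 60% per well, grown 24 h at 37 °C, then treated with three concentrations, DMSO or NZT for 24 h (12 h in a separate run). Fixed 10 min in 3% PFA/0.1% glutaraldehyde, blocked overnight at 4 °C (3% BSA, 0.2% Triton X-100), stained with rabbit anti-PKM2 2 h, then secondary plus Hoechst 33258 1 h. Imaged on Operetta high content system; cytoplasmic fluorescence intensity quantified.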

[5] = Cytotoxicity against human HELF cells assessed as reduction in cell viability incubated for 72 hrs by CellTiter-Glo assay; format: cell-based
A-375 [6] = test: Induction of apoptosis in human A375 cells assessed as late apoptotic cells level at 2 uM incubated for 24 hrs by AnnexinV-FITC/propidium iodide staining-based flow cytometric analysis (reference value: 6.64%); format: functional; summary of the method: as §3
A-375 [7] = test: Induction of apoptosis in human A375 cells assessed as necrotic cells level at 4 uM incubated for 24 hrs by AnnexinV-FITC/propidium iodide staining-based flow cytometric analysis (reference value: 0.96%); format: functional; summary of the method: as §3
A-375 [8] = test: Induction of autophagy in human A375 cells assessed as increase in LC3-1 to LC3-2 transition at 1 to 4 uM incubated for 24 hrs by immunoflourescence assay; format: functional, cell-based
Summary of the method: (§5)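 A375 cells seeded at 60% per well, then treated with compound or DMSO for 24 h. Fixed in 3% PFA/0.1% glutaraldehyde, blocked overnight at 4 °C, immunostained with rabbit anti-LC3B plus Hoechst 33258. High content imaging quantified cytoplasmic LC3B intensity and LC3B spot area.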

A-375 [9] = test: Induction of apoptosis in human A375 cells assessed as viable cells level at 1 uM incubated for 24 hrs by AnnexinV-FITC/propidium iodide staining-based flow cytometric analysis (reference value: 89.51%); format: functional; summary of the method: as §3
A-375 [10] = test: Induction of apoptosis in human A375 cells assessed as necrotic cells level at 1 uM incubated for 24 hrs by AnnexinV-FITC/propidium iodide staining-based flow cytometric analysis (reference value: 0.96%); format: functional; summary of the method: as §3
A-375 [11] = test: Induction of apoptosis in human A375 cells assessed as late apoptotic cells level at 1 uM incubated for 24 hrs by AnnexinV-FITC/propidium iodide staining-based flow cytometric analysis (reference value: 6.64%); format: functional; summary of the method: as §3
A-375 [12] = test: Cytotoxicity in human A375 cells assessed as reduction in cel viability at 4 uM incubated for 24 hrs; format: functional, cell-based
A-375 [13] = test: Induction of apoptosis in human A375 cells assessed as necrotic cells level at 2 uM incubated for 24 hrs by AnnexinV-FITC/propidium iodide staining-based flow cytometric analysis (reference value: 0.96%); format: functional; summary of the method: as §3
A-375 [14] = test: Induction of apoptosis in human A375 cells assessed as early apoptotic cells level at 1 uM incubated for 24 hrs by AnnexinV-FITC/propidium iodide staining-based flow cytometric analysis (reference value: 2.89%); format: functional; summary of the method: as §3
[15] = Toxicity in BALB/C mouse xenografted with human A375 cells assessed as reduction in body weight at 50 mg/kg, po bid for 14 days measured on day 22; conditions: in vivo, 336 h
A-375 [16] = test: Antitumor activity in human A375 cells xenografted in BALB/C mouse assessed as reduction in tumor volume at 50 mg/kg, po bid for 14 days measured on day 22; format: functional, organism-based
Summary of the method: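 Male BALB/c athymic nude mice, six weeks old, 18–20 g, inoculated subcutaneously with A375 cells (5×10^7 cells/mL in DMEM, 0.2 mL). At 100–300 mm³ (7 days), randomized, n = 6 per group, dosed orally bid for 14 days; vehicle 0.5% CMCNa. Tumor volume ((width)²×length/2) and body weight measured 2–3 times weekly; tumors excised and weighed at day 22.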

A-375 [17] = test: Induction of autophagy in human A375 cells assessed as increase inLC3B spot area at 1 to 4 uM incubated for 24 hrs by immunoflourescence assay; format: functional, cell-based; summary of the method: as §5
A-375 [18] = test: Induction of apoptosis in human A375 cells assessed as late apoptotic cells level at 4 uM incubated for 24 hrs by AnnexinV-FITC/propidium iodide staining-based flow cytometric analysis (reference value: 6.64%); format: functional; summary of the method: as §3
A-375 [19] = test: Anti-migration activity against human A375 cells assessed as inhibition of cell migration speed incubated for 24 hrs; format: functional, cell-based
Summary of the method: (§6)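 A375 cells seeded at 60% per well, grown 24 h, then given six concentrations or DMSO. Migration speed and accumulated distance tracked in real time by live-cell high content imaging (Operetta) over 24 h. Data from triplicate experiments.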

[20] = target: Serine/threonine-protein kinase B-raf (Homo sapiens) (UniProt P15056); test: Inhibition of B-raf (unknown origin) at 10 uM
Chain of Serine/threonine-protein kinase B-raf (Homo sapiens) (P15056 whole entry): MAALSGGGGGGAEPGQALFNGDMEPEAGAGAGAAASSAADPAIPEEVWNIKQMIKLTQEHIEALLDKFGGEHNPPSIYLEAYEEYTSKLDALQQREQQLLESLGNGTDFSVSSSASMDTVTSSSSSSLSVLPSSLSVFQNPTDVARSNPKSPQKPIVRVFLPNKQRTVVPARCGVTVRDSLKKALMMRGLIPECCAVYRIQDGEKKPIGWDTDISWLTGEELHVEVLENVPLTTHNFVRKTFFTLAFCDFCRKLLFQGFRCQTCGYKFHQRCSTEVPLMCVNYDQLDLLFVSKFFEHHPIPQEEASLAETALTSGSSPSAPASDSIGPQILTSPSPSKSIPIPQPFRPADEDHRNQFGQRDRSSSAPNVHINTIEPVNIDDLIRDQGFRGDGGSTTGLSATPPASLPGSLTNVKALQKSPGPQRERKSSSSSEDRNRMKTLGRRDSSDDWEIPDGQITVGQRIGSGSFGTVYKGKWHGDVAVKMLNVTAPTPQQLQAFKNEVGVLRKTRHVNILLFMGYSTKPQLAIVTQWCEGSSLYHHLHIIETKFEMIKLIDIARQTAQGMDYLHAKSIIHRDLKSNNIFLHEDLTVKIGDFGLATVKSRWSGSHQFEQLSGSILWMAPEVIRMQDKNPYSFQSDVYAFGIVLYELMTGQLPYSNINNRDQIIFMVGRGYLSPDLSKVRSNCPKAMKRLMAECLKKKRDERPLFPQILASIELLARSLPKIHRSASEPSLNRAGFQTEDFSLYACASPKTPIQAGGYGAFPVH
Summary of the method: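 B-raf tested by single-point binding at 10 μM.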

A-375 [21] = test: Induction of apoptosis in human A375 cells assessed as early apoptotic cells level at 4 uM incubated for 24 hrs by AnnexinV-FITC/propidium iodide staining-based flow cytometric analysis (reference value: 2.89%); format: functional; summary of the method: as §3
A-375 [22] = test: Induction of apoptosis in human A375 cells assessed as apoptotic cells at 1 to 4 uM incubated for 24 hrs by AnnexinV-FITC/propidium iodide staining-based flow cytometric analysis relative to control; format: functional, cell-based; summary of the method: as §3
Pyruvate kinase PKM [23] = target: T1, Pyruvate kinase PKM; test: Inhibition of nuclear translocation of PKM2 in human A375 cells assessed as retardation of in nuclear accumulation of PKM2 at 1 to 4 uM incubated for 12 hrs by Hoechst staining-based immunofluorescent microscopic analysis; format: cell-based; summary of the method: as §4
Target sequence in this assay (P14618 2-531 limits assumed): as the sequence (P14618 2-531 limits assumed) above

A-375 [24] = test: Inhibition of nuclear translocation of PKM2 in human A375 cells assessed as cell death of PKM2 at 4 uM incubated for 24 hrs by Hoechst staining-based fluorescent microscopic analysis; format: functional
C2C12 = test: Cytotoxicity against mouse C2C12 cells assessed as reduction in cell viability incubated for 72 hrs by CellTiter-Glo assay; format: cell-based; conditions: C2C12, 72 h
[25] = Cytotoxicity against mouse C2C12 cells assessed as reduction in cell viability at 20 uM incubated for 72 hrs by CellTiter-Glo assay relative to control; format: cell-based; conditions: read-out: INH
A-375 [26] = test: Induction of apoptosis in human A375 cells assessed as viable cells level at 2 uM incubated for 24 hrs by AnnexinV-FITC/propidium iodide staining-based flow cytometric analysis (reference value: 89.51%); format: functional; summary of the method: as §3
A-375 [27] = test: Induction of apoptosis in human A375 cells assessed as early apoptotic cells level at 2 uM incubated for 24 hrs by AnnexinV-FITC/propidium iodide staining-based flow cytometric analysis (reference value: 2.89%); format: functional; summary of the method: as §3
[28] = Cytotoxicity against human HELF cells assessed as reduction in cell viability at 20 uM incubated for 72 hrs by CellTiter-Glo assay relative to control; format: cell-based; conditions: read-out: INH
A-375 [29] = test: Anti-migration activity against human A375 cells assessed as inhibition of cell migration distance incubated for 24 hrs; format: functional, cell-based; summary of the method: as §6

AC50 (Pyruvate kinase PKM [1]; read-out: AC50): > 20000 nM
%max (Pyruvate kinase PKM [2]): inactive
Structure (SMILES): O=C(CCSC(=S)NCc1cccnc1)c1c[nH]c2ncc(-c3ccc(Cl)cc3)cc12

IC50 (HCT-116): 3090 nM
IC50 (NCI-H1299): 3680 nM
IC50 (A-375 [3]): 1030 nM
%max (Pyruvate kinase PKM [2]): 113%
Structure (SMILES): O=C(CCSC(=S)NCc1cccnc1)c1c[nH]c2ncccc12

AC50 (Pyruvate kinase PKM [1]; read-out: AC50): 2670 nM
IC50 (HCT-116): 710 nM
IC50 (NCI-H1299): 2280 nM
IC50 (A-375 [3]): 280 nM
inhibition [20]: 41%
Activity (Pyruvate kinase PKM [23]): Active
%max (Pyruvate kinase PKM [2]): 149%
Structure (SMILES): O=C(CCSC(=S)NCc1cccnc1)c1cn(CC(F)F)c2ncccc12
Activity (A-375 [4]): 67.24%
inhibition (Homo sapiens): Dose-dependent effect
IC50 [5]: > 20000 nM
Activity (A-375 [6]): 6.98%
Activity (A-375 [7]): 4.45%
Activity (A-375 [8]): Dose-dependent effect
Activity (A-375 [9]): 86.39%
Activity (A-375 [10]): 1.57%
Activity (A-375 [11]): 8.09%
Activity (A-375 [12]): Active
Activity (A-375 [13]): 2.11%
Activity (A-375 [14]): 3.95%
Activity [15]: Non-Toxic
Activity (A-375 [16]): Active
Activity (A-375 [17]): Dose-dependent effect
Activity (A-375 [18]): 9.76%
Activity (A-375 [19]): Dose-dependent effect
Activity (A-375 [21]): 18.55%
Activity (A-375 [22]): Dose-dependent effect
inhibition (A-375 [24]): Active
IC50 (C2C12): > 20000 nM
cytotoxicity at 72 h, 20 µM [25]: 46%
Activity (A-375 [26]): 76.9%
Activity (A-375 [27]): 14.01%
cytotoxicity at 72 h, 20 µM [28]: 10%
Activity (A-375 [29]): Dose-dependent effect

AC50 (Pyruvate kinase PKM [1]; read-out: AC50): 220 nM
IC50 (HCT-116): 1520 nM
IC50 (NCI-H1299): 1760 nM
IC50 (A-375 [3]): 330 nM
%max (Pyruvate kinase PKM [2]): 44%
Structure (SMILES): O=C(CCSC(=S)NCc1cccnc1)c1cnn2ncccc12

AC50 (Pyruvate kinase PKM [1]; read-out: AC50): > 20000 nM
%max (Pyruvate kinase PKM [2]): 24%
Structure (SMILES): C#Cc1ccnc2[nH]cc(C(=O)CCSC(=S)NCc3cccnc3)c12

AC50 (Pyruvate kinase PKM [1]): Not Active
%max (Pyruvate kinase PKM [2]): inactive
Structure (SMILES): O=C(CCSC(=S)NCc1cccnc1)c1c[nH]c2nccc(C3CC3)c12

AC50 (Pyruvate kinase PKM [1]; read-out: AC50): 610 nM
IC50 (HCT-116): 4900 nM
IC50 (NCI-H1299): > 10000 nM
IC50 (A-375 [3]): 1990 nM
%max (Pyruvate kinase PKM [2]): 83%
Structure (SMILES): O=C(CCSC(=S)NCc1cccnc1)c1c[nH]c2nccc(Br)c12

AC50 (Pyruvate kinase PKM [1]; read-out: AC50): 450 nM
IC50 (HCT-116): 9080 nM
IC50 (NCI-H1299): > 10000 nM
IC50 (A-375 [3]): 2770 nM
%max (Pyruvate kinase PKM [2]): 148%
Structure (SMILES): O=C(CCSC(=S)NCc1cccnc1)c1c(-c2ccccc2)nn2ncccc12

AC50 (Pyruvate kinase PKM [1]; read-out: AC50): 4350 nM
IC50 (HCT-116): 940 nM
IC50 (NCI-H1299): 2090 nM
IC50 (A-375 [3]): 290 nM
%max (Pyruvate kinase PKM [2]): 114%
Structure (SMILES): Cn1cc(C(=O)CCSC(=S)NCc2cccnc2)c2cccnc21

AC50 (Pyruvate kinase PKM [1]; read-out: AC50): 2500 nM
IC50 (HCT-116): 5360 nM
IC50 (NCI-H1299): 10000 nM
IC50 (A-375 [3]): 3860 nM
%max (Pyruvate kinase PKM [2]): 77%
Structure (SMILES): O=C(CCSC(=S)NCc1cccnc1)c1cn(-c2ccccc2)c2ncccc12
